From ChEMBL document CHEMBL1799980, “Protuboxepins A and B and protubonines A and B from the marine-derived fungus Aspergillus sp. SF-5044” (J Nat Prod, 2011)
Active and inactive are the calls of the source. The calls are words filed in the database; no cut-off is given here.

Legend:
K562 [1] = assay: Growth inhibition of human K562 cells at 250 uM after 48 hrs by cell proliferation assay; type: functional, cell-based
How it was run: (§1)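 K562 leukemia cells seeded at 3 × 10^4 per well in 96-well plates and exposed for 48 h to compounds in DMSO, including 250 μM. Readout was EZ-CyTox cell viability reagent with absorbance at 450 nm.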

[2] = Growth inhibition of rat 3Y1 cells at 250 uM after 48 hrs by cell proliferation assay; type: cell-based; conditions: 3y1, 48 h
How it was run: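 Cells seeded in 96-well plates at 5 × 10^3 per well. Compounds dissolved in DMSO and applied for 48 h. Viability read with an EZ-CyTox cell viability kit by absorbance at 450 nm.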

HL-60 [3] = assay: Growth inhibition of human HL60 cells at 250 uM after 48 hrs by cell proliferation assay; type: functional, cell-based
MDA-MB-231 [4] = assay: Growth inhibition of human MDA-MB-231 cells at 250 uM after 48 hrs by cell proliferation assay; type: functional, cell-based
How it was run: (§2)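 MDA-MB-231 breast adenocarcinoma cells at 5 × 10^3 per well in a 96-well microplate. Compounds were dissolved in DMSO and applied for 48 h, including a 250 μM level. Viability was measured with the EZ-CyTox kit as A450.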

Hep 3B2 = assay: Growth inhibition of human Hep3B cells at 250 uM after 48 hrs by cell proliferation assay; type: functional, cell-based
How it was run: (§3)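 Hep3B hepatocellular carcinoma cells plated at 5 × 10^3 per well in 96-well format. Treatment with DMSO-dissolved compounds, including 250 μM, lasted 48 h. Proliferation was read with the EZ-CyTox kit by A450.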

HL-60 [5] = assay: Growth inhibition of human HL60 cells after 48 hrs by cell proliferation assay; type: functional, cell-based; conditions: HL-60, 48 h
MDA-MB-231 [6] = assay: Growth inhibition of human MDA-MB-231 cells after 48 hrs by cell proliferation assay; type: functional, cell-based; conditions: MDA-MB-231, 48 h; how it was run: as §2
[7] = Growth inhibition of human Hep3B cells after 48 hrs by cell proliferation assay; type: functional, cell-based, Hep 3B2; how it was run: as §3
[8] = Growth inhibition of rat 3Y1 cells after 48 hrs by cell proliferation assay; type: cell-based; conditions: 3Y1, 48 h
How it was run: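 Rat 3Y1 fibroblasts seeded at 5 × 10^3 per well in 96-well plates and exposed 48 h to DMSO-dissolved test compounds. Proliferation was quantified with the EZ-CyTox viability kit by absorbance at 450 nm.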

K562 [9] = assay: Growth inhibition of human K562 cells after 48 hrs by cell proliferation assay; type: functional, cell-based; conditions: K562, 48 h; how it was run: as §1

Row | IC50 (HL-60 [5]) | IC50 (MDA-MB-231 [6]) | IC50 (K562 [9]) | Compound | growth inhibition (GI) (K562 [1]) | growth inhibition (GI) [2] | growth inhibition (GI) (HL-60 [3]) | growth inhibition (GI) (MDA-MB-231 [4]) | growth inhibition (GI) (Hep 3B2) | IC50 [7] | IC50 [8]
1 | – | – | – | CC(=O)N1c2ccccc2[C@]2(O)C[C@@H]3C(=O)N[C@@H](CC(C)C)C(=O)N3[C@H]12 [PROTUBONINE A] | inactive | Not Active | inactive | inactive | inactive | – | –
2 | – | – | – | CC(=O)O[C@@]12C[C@@H]3C(=O)N[C@@H](CC(C)C)C(=O)N3[C@@H]1N(C(C)=O)c1ccccc12 [PROTUBONINE B] | inactive | Not Active | inactive | inactive | inactive | – | –
3 | 75 µM | 130 µM | 250 µM | CCC(C)[C@@H]1NC(=O)[C@@H](Cc2ccccc2)n2c1nc1c(c2=O)C=CC=CO1 (stereo not given in full) [PROTUBOXEPIN A] | – | – | – | – | – | 150 µM | 180 µM
